Results as given in PMC5992016 (Movement disorders : official journal of the Movement …, 2018).
Structures can show the parent of a compound that is named as a salt.

What was measured:
[1] = system: AIMs (abnormal involuntary movements) in rodents; conditions: cited from earlier work; for effect on AIMs in rodents: inhibitor of PDEs 5, 6 and 9
[2] = system: L-Dopa-induced dyskinesias in MPTP-treated macaques; assay: Acute co-administration with s.c. L-Dopa: LID scores; assay type: in vivo, Macaca fascicularis; conditions: L-Dopa optimal dose s.c.; amantadine 5 or 10 mg/kg s.c.
How it was run: (§1)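 Used MPTP macaques (3 male, 2 female) on oral carbidopa/levodopa maintenance. Optimal s.c. L-Dopa methyl ester dose (MDS reduction 50–75%) was set per animal, with benserazide at one quarter. Amantadine or test compound (DMSO/cremophor) or vehicle was given s.c. just before. Blinded live and video scoring ran off-state, then from 30 min every 20 min. Part II: peak (50 min) and summed total. Part I: MDS AUC. Triplicate runs were averaged.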

[3] = system: parkinsonian motor disability in MPTP-treated macaques; assay: Acute co-administration with s.c. L-Dopa: motor disability scores; assay type: in vivo, Macaca fascicularis; conditions: amantadine 5 and 10 mg/kg s.c.
How it was run: as §1

[4] = system: hand movement speed in MPTP-treated macaques; assay: Acute co-administration with s.c. L-Dopa: Klüver board test; assay type: in vivo, Macaca fascicularis

In the case of `CCCOc1ccccc1-c1nc2nn[nH]c2c(=O)[nH]1` [zaprinast], the “effect on AIMs in rodents” value [1] is given as “improves AIMs”.

For `FC(F)(F)Cn1cc(-c2ccncc2)c(-c2ccc(OCc3ccc4ccccc4n3)cc2)n1` [TP-10], the “antidyskinetic effects in rodents” value ([1]; preliminary tests) is given as “antidyskinetic effects”.

For `NC12CC3CC(CC(C3)C1)C2` [amantadine, amantadine hydrochloride], the “effect on LID compared with MR1916” value [2] was “similar”, the “effect on MDS in the on state” value ([3]; L-Dopa optimal dose s.c.) was “significantly increased MDS” and the “effect on MDS” value ([3]; L-Dopa suboptimal dose s.c.) was “reduced the beneficial effect of L-Dopa on MDS”. For the same molecule, the “movement speed (time) in KBT in the on state” value ([4]; L-Dopa optimal dose s.c., amantadine 10 mg/kg s.c.) was “increased” and the “movement speed (time) in KBT” value ([4]; L-Dopa suboptimal dose s.c., highest dose (MR1916 0.05 mg/kg, amantadine 10 mg/kg s.c.)) was “increased”.

In the case of `CCCOc1ccc(S(=O)(=O)N2CCN(CC)CC2)cc1-c1nc2c(CC)n(Cc3ccccn3)nc2c(=O)[nH]1` [UK343664], the “effect on AIMs in rodents” value [1] is given as “improves AIMs”.
